According to publication PMC4822498 (Journal of pharmaceutical sciences, 2015):
≈ marks a conversion by molar mass, not a printed value.

Legend:
[1] = test system: HIV-1RF; assay: Inhibition of cell to cell virus transmission assay; format: cell-based
[2] = test system: HIV-1ZA/97/009; assay: Anti-HIV assay in fresh human PBMCs; format: cell-based
[3] = In vitro release study from IVR segments with release modelling; format: physicochemical
[4] = test system: HIV-1IIIB; assay: Cytopathic effects; format: cell-based
[5] = Chemical stability of the analogues in aqueous solution at pH 4.0 and 5.0; format: physicochemical
Procedure, shortened: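 Test compound prepared as 50 µM stock solutions in 10 mM acetate buffer (pH 4.0 and 5.0) and held at 40°C/75% RH. Aliquots were taken at 0, 1, 2 and 4 weeks; time-zero samples (n=3) were stored at −80°C. Drug content was measured by HPLC with norethindrone internal standard (LOQ 18.0 pmol). k = −2.303 × slope of a linear regression of log concentration vs time (first order).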

[6] = Determination of aqueous solubility; format: physicochemical; settings: DDI water, 37°C
Procedure, shortened: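 Saturated solution of test compound in 18 MΩ DDI water, shaken at 250 rpm at 37°C. Aliquots at time zero, 24 h and 48 h were filtered through 0.2 µm nylon and stored at −80°C before analysis.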

Cc1cc(C)cc(C(=O)c2c(C(C)C)c(=O)[nH]c(=O)n2CC2CC2)c1 [IQP-0528, 1-cyclopropylmethyl-6-(3,5-dimethyl-benzoyl)-5-isopropyl-1H-pyrimidine-2,4-dione]
EC95 ([1]; HIV-1RF Cell to Cell Transmission): 85 nM
EC50 ([1]; Human immunodeficiency virus 1): 6 nM
EC50 ([2]; Human immunodeficiency virus 1, PBMC, in Homo sapiens): 6 nM
EC95 ([2]; PBMCs/HIV-1ZA/97/009): 19 nM
diffusivity ([3]; IQP-0528 single agent IVR): 3.9 ± 0.4 × 10^−10 cm^2/s
release of IQP-0528 relative to SAMT-10 by mass ([3]; combination IVR): ~3.5 times
diffusivity ([3]; combination IVR, in presence of 8% SAMT-10): 2.8 ± 0.8 × 10^−10 cm^2/s
decrease of diffusivity in the presence of 8% SAMT-10 ([3]; combination vs single agent IVR): 27%
cumulative release ([3]; from combination IVR, 30 days, scaled to full IVR): 86 ± 13 mg/IVR
EC95 ([4]; CEM-SS/HIV-1IIIB): 8 nM
EC50 ([4]; Human immunodeficiency virus 1, CEM-SS): 2 nM

NC(=O)CCNC(=O)c1ccccc1SC(=O)c1ccccc1 [SAMT-08]
concentration remaining in aqueous solution ([5]; pH 4.0, 40°C/75% RH, 0 weeks): 46.5 ± 0.1 µM
concentration remaining in aqueous solution ([5]; pH 4.0, 40°C/75% RH, 1 week): 40.9 ± 0.1 µM
concentration remaining in aqueous solution ([5]; pH 4.0, 40°C/75% RH, 2 weeks): 35.1 ± 0.5 µM
concentration remaining in aqueous solution ([5]; pH 4.0, 40°C/75% RH, 4 weeks, ND = Not Detected): 26.8 ± 0.2 µM
Degradation rate constant (k) ([5]; pH 4.0, first order): 2.3 10^−7 sec^−1
concentration remaining in aqueous solution ([5]; pH 5.0, 40°C/75% RH, 0 weeks): 68.6 ± 0.2 µM
concentration remaining in aqueous solution ([5]; pH 5.0, 40°C/75% RH, 1 week): 57.3 ± 0.6 µM
concentration remaining in aqueous solution ([5]; pH 5.0, 40°C/75% RH, 2 weeks): 49.0 ± 1.8 µM
concentration remaining in aqueous solution ([5]; pH 5.0, 40°C/75% RH, 4 weeks, ND = Not Detected): 36 ± 1.43 µM
Degradation rate constant (k) ([5]; pH 5.0, first order): 2.3 10^−7 sec^−1
water solubility [6]: 2377.6 ± 27.8 µM (≈ 781 µg/mL)
